For orientation: pKb means the negative decadic logarithm of the Kb, by convention in mol/L. A low value points to a high Kb.

The target of test [1] is GABA-A receptor; alpha-1/beta-2/gamma-2 (Homo sapiens) (UniProt P14867+P47870+P18507). As to the kind of experiment: Modulation of human alpha1beta2gamma2S GABAA receptor expressed in Xenopus laevis oocytes assessed as increase in GABA-induced current at 1 mM at -60 mV holding potential by two-electrode voltage clamp electrophysiology method. The class given is cell-based. In a few lines:
(§1)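 cRNA for human α1β2 (1:1) or α1β2γ2S (5:1:5) subunits injected into X. laevis oocytes (0.9–1.8 ng) and stored at 18 °C in Barth's solution, pH 7.5. Two-electrode voltage clamp in perfused recording solution at pH 7.4. Test compound at 1 mM applied with 1 mM GABA. Currents normalized and given as fold potentiation.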

Test [2] is filed under the species Rattus norvegicus. As to the kind of experiment: Modulation of [3H]NCS-382 binding to alpha4betadelta GABAA receptor in rat cortical membranes after 1 hr by TopCount scintillation counting method. The test is classed as cell membranes. In a few lines:
(§2)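 Rat cortical membrane homogenate (50-70 µg protein per well) incubated with 16 nM [³H]NCS-382 and increasing analogue concentrations, 1 hr at 0-4 °C. Bound ligand collected by rapid filtration on GF/C filters and counted by scintillation. Single-point screen at 100 µM; cooperativity factor (α) and modulator Kb obtained by curve fitting. Triplicates, at least three independent experiments.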

The species entered for test [3] is Rattus norvegicus. The test can be described thus: Modulation of [3H]NCS-382 binding to alpha4betadelta GABAA receptor in rat cortical membranes assessed as [3H]NCS-382 binding at 100 uM after 1 hr by TopCount scintillation counting method relative to control. The class given is cell membranes. The method, boiled down:
as §2

Test [4] has as its target T1, Gamma-aminobutyric acid receptor subunit alpha-1/beta-2/delta (Homo sapiens) (UniProt P14867+P47870+O14764). As to the kind of experiment: Modulation of human alpha1beta2delta GABAA receptor expressed in Xenopus laevis oocytes assessed as increase in GABA-induced current at 1 mM at -60 mV holding potential by two-electrode voltage clamp electrophysiology method relative to control. The test is classed as cell-based. In a few lines: (§3)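 X. laevis oocytes injected with 0.9–1.8 ng cRNA for human α1, β2 and δ subunits (5:1:5) and stored at 18 °C in Barth's solution, pH 7.5. Two-electrode voltage clamp with 3 M KCl electrodes (~2–4 MΩ), perfused with recording solution at pH 7.4. Compound co-applied with 1 mM GABA. Initial and rebound currents expressed as fold increase over the 1 mM GABA response, mean ± S.E.M.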
In general terms: Two-electrode voltage clamp is typically applied to oocytes expressing channels or transporters.

Test [5] addresses T1, Gamma-aminobutyric acid receptor subunit alpha-1/beta-2/delta (Homo sapiens). The test can be described thus: Agonist activity at human alpha1beta2delta GABAA receptor expressed in Xenopus laevis oocytes assessed as increase in current amplitude at 1 mM at -60 mV holding potential by two-electrode voltage clamp electrophysiology method. The class given is cell-based. In a few lines:
as §3

For test [6], the target named is GABA-A receptor; GABA-A site (alpha1/beta2 interface) (Homo sapiens) (UniProt P14867+P47870). As to the kind of experiment: Modulation of human alpha1beta2 GABAA receptor expressed in Xenopus laevis oocytes assessed as increase in GABA-induced current at 1 mM at -60 mV holding potential by two-electrode voltage clamp electrophysiology method. The test is classed as cell-based. In a few lines:
as §1

Test [7] deals with T1, Gamma-aminobutyric acid receptor subunit alpha-1/beta-2/delta (Homo sapiens). As to the kind of experiment: Modulation of human alpha1beta2delta GABAA receptor expressed in Xenopus laevis oocytes assessed as increase in GABA-induced current by measuring rebound current at 1 mM at -60 mV holding potential measured after termination of compound application by two-electrode voltage clamp electrophysiology method relative to control. The class given is cell-based. The method, boiled down:
as §3

The target is the same in test [8]. The test can be described thus: Modulation of human alpha1beta2delta GABAA receptor expressed in Xenopus laevis oocytes assessed as increase in GABA-induced current by measuring rebound current at -60 mV holding potential measured after termination of compound application by two-electrode voltage clamp electrophysiology method relative to control. The class given is cell-based. The method, boiled down:
as §3

The structures appear in SMILES notation. The source made the active and inactive calls. The rule behind the calls is not given here.

Take `CCOC(=O)C1=C(C)NC(=O)NC1c1cccc(O)c1` (stereo not given): the outcome in test [1], in test [5] and in test [6] was inactive. In addition, in the test listed under Rattus norvegicus [2], the Kb result is “inactive”. Further, the “%max” value in the test listed under Rattus norvegicus [3] was “inactive”. Besides, in test [4], the fold change (FC) came to 6.2.
For the compound `CCOC(=O)C1=C(C)NC(=S)NC1c1ccccc1` (stereo not given), the Kb result in the test filed under Rattus norvegicus [2] was “inactive”. Besides, in the test listed under Rattus norvegicus [3], the “%max” value was “inactive”.
In the case of `CCC(=O)C1=C(CC)NC(=S)NC1c1cccc(O)c1` (stereo not given), the %max in the test listed under Rattus norvegicus [3] came out at 130%.
As for `CCOC(=O)C1=C(C)NC(=S)N[C@@H]1c1cccc(O)c1`, the pKb in the test filed under Rattus norvegicus [2] turned out to be 3.48. In the test filed under Rattus norvegicus [3], the %max came to 171%.
For `CCOC(=O)C1=C(C)NC(=S)N[C@H]1c1cccc(O)c1` the same measures were 3.95 and 208%.
As to `CCOC(=O)C1=C(C)NC(=S)NC1c1ccc(C)cc1` (stereo not given), the Kb entry in the test filed under Rattus norvegicus [2] was “inactive”. For the same compound, the “%max” value in the test listed under Rattus norvegicus [3] is “inactive”.
For `CCOC(=O)C1=C(C)NC(=S)NC1c1cccnc1` (stereo not given), the Kb entry in the test listed under Rattus norvegicus [2] is “inactive”. Moreover, the “%max” value in the test filed under Rattus norvegicus [3] was “inactive”.
Regarding `CCOC(=O)C1=C(C)N=C(S)NC1C` (stereo not given), the Kb entry in the test listed under Rattus norvegicus [2] is “inactive”. Also, the “%max” value in the test filed under Rattus norvegicus [3] is “inactive”.
For `CCOC(=O)C1=C(C)N(Cc2ccccc2)C(=S)NC1c1cccc(O)c1` (stereo not given), the Kb entry in the test filed under Rattus norvegicus [2] is “inactive”. Moreover, the “%max” value in the test listed under Rattus norvegicus [3] was “inactive”.
In the case of `COC(=O)C1=C(C)NC(=S)NC1c1cccc(O)c1` (stereo not given), the outcome in test [1], in test [5] and in test [6] was inactive. In the test filed under Rattus norvegicus [2], this compound came in with a pKb of 3.46. In the test listed under Rattus norvegicus [3], the %max is 194%. In addition, in test [4], the fold change (FC) was 1.3. The result in test [7] was Active.
With `CCOC(=O)C1=C(C)NC(=S)NC1c1cccc(F)c1` (stereo not given), the Kb entry in the test filed under Rattus norvegicus [2] is “inactive”. For the same compound, in the test filed under Rattus norvegicus [3], the “%max” value was “inactive”.
For `CCCC1=C(C(=O)OCC)C(c2cccc(O)c2)NC(=S)N1` (stereo not given), in the test listed under Rattus norvegicus [3], the %max is 198%.
For `CCOC(=O)C1=C(C)N=C(S)NC1c1cccc([N+](=O)[O-])c1` (stereo not given), the Kb entry in the test listed under Rattus norvegicus [2] is “inactive”. The “%max” value in the test listed under Rattus norvegicus [3] is “inactive”.
For the compound `CCCCN1C(=S)NC(c2cccc(O)c2)C(C(=O)OCC)=C1C` (stereo not given), the Kb result in the test filed under Rattus norvegicus [2] was “inactive”. The “%max” value in the test listed under Rattus norvegicus [3] was “inactive”.
Regarding `CC1=C(C(=O)OCc2ccccc2)C(c2cccc(O)c2)NC(=S)N1` (stereo not given), the Kb entry in the test filed under Rattus norvegicus [2] was “inactive”. The “%max” value in the test filed under Rattus norvegicus [3] was “inactive”.
Consider `CCOC(=O)C1=C(C(C)C)NC(=S)NC1c1cccc(O)c1` (stereo not given), for which the %max in the test listed under Rattus norvegicus [3] is 130%.
For the compound `CCOC(=O)C1=C(C)NC(=S)NC1c1cccc(OC)c1` (stereo not given), the Kb result in the test filed under Rattus norvegicus [2] was “inactive”. Also, the “%max” value in the test listed under Rattus norvegicus [3] is “inactive”.
On to `CCOC(=O)C1=C(C)NC(=S)NC1c1ccc(O)c(O)c1` (stereo not given), for which the result in test [1], in test [5] and in test [6] was inactive. Also, the negative logarithm of the Kb (pKb) in the test listed under Rattus norvegicus [2] is 3.68. Also, the %max in the test listed under Rattus norvegicus [3] was determined as 246%. Besides, the fold change (FC) in test [4] amounted to 2.7. For the same compound, the outcome in test [7] was Active.
For `CCOC(=O)C1=C(C)N(c2ccccc2)C(=S)NC1c1cccc(O)c1` (stereo not given), the Kb entry in the test filed under Rattus norvegicus [2] was “inactive”. The “%max” value in the test listed under Rattus norvegicus [3] was “inactive”.
With `CCOC(=O)C1=C(c2ccccc2)NC(=S)NC1c1cccc(O)c1` (stereo not given), the Kb result in the test filed under Rattus norvegicus [2] is “inactive”. Also, the “%max” value in the test filed under Rattus norvegicus [3] was “inactive”.
In the case of `CCOC(=O)C1=C(C(C)(C)C)NC(=S)NC1c1cccc(O)c1` (stereo not given), the %max in the test filed under Rattus norvegicus [3] stood at 130%.
With `COC(=O)C1=C(C)N(C)C(=S)NC1c1cccc(O)c1` (stereo not given), the Kb result in the test listed under Rattus norvegicus [2] was “inactive”. Moreover, the “%max” value in the test listed under Rattus norvegicus [3] was “inactive”.
As for `CCOC(=O)C1=C(C)NC(=O)NC1c1ccccc1` (stereo not given), the Kb result in the test listed under Rattus norvegicus [2] is “inactive”. Besides, the “%max” value in the test filed under Rattus norvegicus [3] is “inactive”.
Consider `CCOC(=O)C1=C(C)N(C)C(=S)NC1c1cccc(O)c1` (stereo not given), for which the result in test [1], in test [5] and in test [6] was inactive. The Kb in the test listed under Rattus norvegicus [2] was 87 µM. Moreover, the negative logarithm of the Kb (pKb) in the test filed under Rattus norvegicus [2] was 4.06. Further, in the test listed under Rattus norvegicus [3], the %max is 177%. Further, in test [4], the fold change (FC) amounted to 3.1. For the same compound, the result in test [7] was Active.
With `CC(=O)C1=C(C)NC(=S)NC1c1cccc(O)c1` (stereo not given), the %max in the test filed under Rattus norvegicus [3] worked out at 130%.
As for `CCOC(=O)C1=C(C)NC(=S)NC1c1cccc(O)c1` (stereo not given), the outcome in test [1], in test [5] and in test [6] was inactive. Also, the pKb in the test listed under Rattus norvegicus [2] was 3.96. Also, the %max in the test filed under Rattus norvegicus [3] was found to be 185%. Further, in test [4], the fold change (FC) was determined as 2.9. Besides, the Activity result in test [8] is “Dose-dependent effect”.
With `CCOC(=O)C1=C(C)N(CC)C(=S)NC1c1cccc(O)c1` (stereo not given), the %max in the test filed under Rattus norvegicus [3] amounted to 130%.
As to `CCOC(=O)C1=C(C)NC(=S)NC1c1cc(O)cc(O)c1` (stereo not given), in the test filed under Rattus norvegicus [2], the pKb turned out to be 3.83. Further, the %max in the test listed under Rattus norvegicus [3] turned out to be 247%.
As to `CCN(CC)C(=O)C1=C(C)NC(=S)NC1c1cccc(O)c1` (stereo not given), in the test listed under Rattus norvegicus [2], the Kb result was “inactive”. Moreover, the “%max” value in the test filed under Rattus norvegicus [3] is “inactive”.
Take `CCOC(=O)C1=C(C)N(C)C(=S)N(C)C1c1cccc(O)c1` (stereo not given): the Kb result in the test listed under Rattus norvegicus [2] was “inactive”. Besides, the “%max” value in the test listed under Rattus norvegicus [3] is “inactive”.
Turning to `CCOC(=O)C1=C(C)NC(=S)NC1c1cccc(C)c1` (stereo not given), the Kb result in the test filed under Rattus norvegicus [2] is “inactive”. Besides, the “%max” value in the test filed under Rattus norvegicus [3] is “inactive”.
On to `CCOC(=O)C1=C(C)NC(=S)NC1c1cccc(Cl)c1` (stereo not given), for which the Kb result in the test listed under Rattus norvegicus [2] is “inactive”. Moreover, the “%max” value in the test listed under Rattus norvegicus [3] is “inactive”.
On to `CCOC(=O)C1=C(C)NC(=S)NC1c1ccnn1C` (stereo not given), for which the Kb entry in the test filed under Rattus norvegicus [2] is “inactive”. Besides, the “%max” value in the test listed under Rattus norvegicus [3] is “inactive”.
For the compound `CCOC(=O)C1=C(C)NC(=S)NC1c1ccc(O)cc1` (stereo not given), the Kb entry in the test listed under Rattus norvegicus [2] was “inactive”. In addition, the “%max” value in the test filed under Rattus norvegicus [3] was “inactive”.
On to `CC1=C(C(=O)O)C(c2cccc(O)c2)NC(=S)N1` (stereo not given), for which, in the test filed under Rattus norvegicus [2], the Kb entry is “inactive”. In the test filed under Rattus norvegicus [3], the “%max” value was “inactive”.
With `COC(=O)C1=C(C)NC(=O)NC1c1ccccc1` (stereo not given), the outcome in test [1], in test [5] and in test [6] was inactive. Further, the Kb entry in the test filed under Rattus norvegicus [2] is “inactive”. The fold change (FC) in test [4] was determined as 5.9.
In the case of `CCOC(=O)C1=C2CCCN2C(=S)NC1c1cccc(O)c1` (stereo not given), the Kb result in the test listed under Rattus norvegicus [2] was “inactive”. Moreover, the “%max” value in the test listed under Rattus norvegicus [3] is “inactive”.
In the case of `CCOC(=O)C1=C(C)NC(=S)NC1c1cn(-c2ccccc2)nn1` (stereo not given), the Kb result in the test filed under Rattus norvegicus [2] was “inactive”. Further, the “%max” value in the test listed under Rattus norvegicus [3] was “inactive”.
Consider `CCOC(=O)C1=C(CC)NC(=S)NC1c1cccc(O)c1` (stereo not given), for which the result in test [1], in test [5] and in test [6] was inactive. In the test filed under Rattus norvegicus [2], this compound displayed a negative-log Kb (pKb) of 3.98. Further, in the test listed under Rattus norvegicus [3], the %max came out at 245%. The fold change (FC) in test [4] amounted to 1.4. The outcome in test [7] was Active.

(Values after ChEMBL document CHEMBL4190247, “Monastrol, a 3,4-dihydropyrimidin-2(1H)-thione, as structural scaffold for the development of modulators for GHB high-affinity binding sites and α1β2δ GABAA receptors” (Eur J Med Chem, 2017).)
